Series [1] has as its system Borrelia. The series is described as follows: Dot blot binding of individual phage clones to Borrelia. The arrangement: species or system Borrelia garinii (strain SKT-7.1). The settings on record: spirochetes fixed on PVDF membrane, anti-M13 antibody. Summed up:
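2 µl Borrelia (PBS, OD600 1.2) are spotted on activated PVDF, air-dried, fixed with 4% paraformaldehyde for 10 min, dried overnight and blocked for 1 h. Individual phage clones from the third panning (10^11) are added for 1 h with shaking. After PBS-0.05% Tween washes, anti-M13 pIII mAb (1:1000) then IRDye […] anti-mouse (1:15000) are applied, 1 h each. Read at 800 nm. No-phage negative control.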

For a further series, the system named is bacterial cell wall. The settings on record: cited from earlier work.
Series [2] deals with spirochetal form of Borrelia as well as biofilm. Conditions: compared to antibiotics; cited from earlier work.
Series [3] concerns brain microvascular endothelial cells (BMECs). The series is described as follows: Cell-ELISA binding to endothelial cells. The settings on record: 2 µg peptide, fixed BMEC monolayer, triplicate. Summed up:
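BMEC monolayers in 96 wells are washed with PBS and fixed in 4% paraformaldehyde for 10 min, then blocked. They are incubated with 2 µg His-tagged test peptide and washed with PBS-T. Bound peptide is detected with HisProbe-HRP (1:1000, 1 h, room temperature) and TMB (25 min), stopped with 2 M H2SO4, read at 450 nm. Triplicates. Negative controls omit cells or peptide.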
Background: In an ELISA, binding on a coated surface is turned into a signal by an enzyme label.

The subject of a further series is cystic form of Borrelia. Description: Inhibition of conversion of cystic form into spirochetal form. Format: cell-based, Borrelia garinii (strain SKT-7.1). Conditions: for recovery of cystic Borrelia and transformation into the spirochetal form: peptides 1.66 µM for 16 h. The method, boiled down: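 Cysts formed by 1:1 dilution of early-log culture in serum-free BSK-II, 2 weeks at 15 °C. 2 × 10^3 cysts exposed 16 h to test compound (two-fold series, 3.33–0.05 µM) in serum-free BSK-II, then pelleted and compound removed. Regrown 15 days at 33 °C in serum-containing BSK-II. Counted by flow cytometry; % inhibition vs PBS control; doxycycline 50 nM control.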

For series [4], the system named is spirochetal form of Borrelia. It counts as cell-based, Borrelia garinii (strain SKT-7.1). Conditions: 5 days, 33 °C; for viability of Borrelia (spirochetal form): peptide 1.67 µM, triplicate; for inhibition of the spiral form of Borrelia: 0.41 µM. Summed up:
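Early-log Borrelia (BSK-II with 6% rabbit serum, 33 °C, about 2 weeks) are counted by flow cytometry. 2 × 10^3 cells go into 200 µl fresh BSK-II with test peptide at 6.67, 3.33, 1.67 or 0 µM, 33 °C for 5 days, then are recounted by flow cytometry. Percent inhibition is relative to 0 µM. Follow-up runs use 0.83, 0.41, 0.20 and 0.10 µM. Doxycycline (50 µM–5 nM) is the positive control.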

Series [5] deals with Borrelia. Description: ELISA binding of Bor peptides to Borrelia. Conditions: for affinity to spirochetal form, cystic form and trypsin-shaved Borrelia (ELISA): 2 µg/well. The arrangement: species or system Borrelia garinii (strain SKT-7.1). The method, boiled down: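 Paraformaldehyde-fixed early-log Borrelia in microtiter wells are incubated 1 h with His-tagged test peptide, 2 µg/well for screening. Two-fold dilutions from 2.6 µM to 86 nM are used for concentration dependence, with the peptide-omitted background subtracted. Detection: five PBS-T washes, HisProbe-HRP (1:1000, 0.5% BSA, 1 h, room temperature), TMB 25 min, 2 M H2SO4 stop, 450 nm. Triplicates. Negative controls omit Borrelia or peptide.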

Series [6] has as its system BBB model (BMECs, cell line D3). Format: in vitro ADME. Conditions: 1 µg/ml Cy5.5 labelled, luminal to abluminal. Summed up:
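D3 BMECs (5 × 10^5) are seeded on collagen-I-coated transwell inserts (1 µm pores) in complete endothelial medium. Barrier is confirmed by TEER and dextran. Cy5.5-NHS-labelled truncated OspA fragments (beta sheets 10–11 or 12–16), angiopep-2-Cy5.5 or CF770 dextran go luminally at 1 µg/ml, 37 °C. Abluminal fluorescence (650/705 nm; 770/797 nm) is read at 1, 2 and 3 h and converted by standard curves.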

For a further series, the system named is HEK293T cells. The series is described as follows: Cell toxicity, XTT assay. It counts as cell-based. The settings on record: 3.33 µM, 24 h, six replicates. Summed up: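 HEK293T cells are grown in high-glucose DMEM with 2 mM L-glutamine and 5% FBS (37 °C, 5% CO2) to 70% confluence. They get test peptide at 3.33 or 0 µM for 24 h. XTT reagent is added for 3 h and read at 450 nm. Controls are PBS (negative) and 0.1% Triton X. Six replicates. Metabolic activity is blank-subtracted sample ×100 over blank-subtracted PBS control.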
Background: Tetrazolium dyes change colour on reduction, which living cells bring about.

Entries after “also recorded” stand apart in the source; their conditions may differ. Like-named read-outs stand apart in the source and are kept apart here. Bridges are numbered along the chain shown (N, C = ends). Where no end group is shown, it is not given here. Where only a bound is given, the exact number is not on record here.

For “ACNVRTCHDCGGGS (disulfide (positions not given here)) [Ph.Bor-24]”, in the series with Borrelia [1], the “binding of phage clone to Borrelia in dot blot” value (“binding of phage clone” below) was “best binders”.
Turning to “ACPRGIGLQCGGGS (disulfide 2-10 (inferred)) [Ph.Bor-26]”, the “binding of phage clone” value with Borrelia [1] was “best binders”.
As for “ACGYSSFNRCGGGS (disulfide 2-10 (inferred)) [Ph.Bor-16]”, the “binding of phage clone” value in the series with Borrelia [1] is listed as “best binders”.
melittin: in the series with bacterial cell wall, the “time to destabilise the bacterial cell wall” value was “roughly 75 min”. Also, in series [2], the “effect on the spirochetal form of Borrelia as well as biofilm” value is “significant effect”.
Consider “ACQPRNLNNCGGGS (disulfide 2-10 (inferred)) [Ph.Bor-18]”, for which the “binding of phage clone” value in the series on Borrelia [1] is recorded as “best binders”.
In the case of “MRGSHHHHHHGSNEKGETSEKTIVRANGTRLEYTDIKSDGIEGRVDGGGGSDDDDKMACGYSSFNRCGGGS (disulfide 59-67 (inferred)) [Bor-16]”, the “binding to brain microvascular endothelial cells (cell-ELISA)” value (“binding … (cell-ELISA)” below) in series [3] is “bind endothelial cells”. In addition, the “recovery of cystic Borrelia and transformation into the spirochetal form” value in the series with cystic form of Borrelia is “significantly reduced”. Also, the “viability of Borrelia (spirochetal form)” value in [4] is less than 50%.
In the same order, the values of “MRGSHHHHHHGSNEKGETSEKTIVRANGTRLEYTDIKSDGIEGRVDGGGGSDDDDKMACPRGIGLQCGGGS (disulfide 59-67 (inferred)) [Bor-26]” are “bind endothelial cells”, “significantly reduced” and less than 50%.
Regarding “MRGSHHHHHHGSNEKGETSEKTIVRANGTRLEYTDIKSDGIEGRVDGGGGSDDDDKMACQPRNLNNCGGGS (disulfide 59-67 (inferred)) [Bor-18]”, the “binding … (cell-ELISA)” value in [3] was “bind endothelial cells”. In addition, in the series with Borrelia [5], the “affinity to spirochetal form, cystic form and trypsin-shaved Borrelia (ELISA)” value is “showed affinity for all three forms”. For the same compound, the “Absorbance450 in ELISA, binding to Borrelia” value in the series with Borrelia [5] (peptide 0.08 µM, early log phase Borrelia, negative control subtracted) turned out to be 0.8. Further, the “binding to Borrelia in ELISA compared with other peptides” value with Borrelia [5] (peptide 0.16 µM, early log phase Borrelia) was “significantly higher; also recorded: showed binding affinity”. In addition, in series [4], the “inhibition of the spiral form of Borrelia” value is given as “more than 50%” and the “viability of Borrelia (spirochetal form)” value was less than 50%.
On to “ACRGATPMSCGGGS (disulfide 2-10 (inferred)) [Ph.Bor-8]”, for which the “binding of phage clone” value with Borrelia [1] was “best binders”.
The same measure, in the same setting: in the case of “ACTPSFSKICGGGS (disulfide 2-10 (inferred)) [Ph.Bor-11]” it was “best binders”.
Turning to `C[C@H]1c2cccc(O)c2C(=O)C2=C(O)[C@]3(O)C(=O)C(C(N)=O)=C(O)[C@@H](N(C)C)[C@@H]3[C@@H](O)[C@@H]21` [doxycycline, reference compound], in the series with cystic form of Borrelia (0.05 µM for 16 h), the “inhibition of transformation and recovery of cysts into the spirochetal form” value is “did not inhibit”.
“ACHNTPHHLCGGGS (disulfide 2-10 (inferred)) [Ph.Bor-23]”: the “binding of phage clone” value with Borrelia [1] is on record as “best binders”.
Turning to NEKGETSEKTIVRANGTRLEYTDIKSDG [O-BBB], the “binding … (cell-ELISA)” value in series [3] was “bind endothelial cells”. Further, the “affinity to Borrelia (ELISA)” value in the series on Borrelia [5] (2 µg peptide per well, fixed Borrelia, HisProbe-HRP, 450 nm, triplicate) is on record as “no affinity for Borrelia”. The “crossing of BBB model compared with angiopep-2” value in series [6] (2nd hr) is recorded as “comparable to that of angiopep-2”; in series [6] (3rd hr), “significantly higher than that of angiopep-2”. The “effect on cell metabolic activity (XTT)” value with HEK293T cells is “no adverse effects”. In series [4] (6.67 µM), the “borreliacidal effect on spirochetal form” value is “no borreliacidal effect”.
In the case of “ACHNTSARVCGGGS (disulfide 2-10 (inferred)) [Ph.Bor-29]”, the “binding of phage clone” value with Borrelia [1] is “best binders”.
Turning to “ACLKLGEKWCGGGS (disulfide 2-10 (inferred)) [Ph.Bor-1]”, the “binding of phage clone” value in the series on Borrelia [1] was “best binders”.
On to “ACHNETQKMCGGGS (disulfide 2-10 (inferred)) [Ph.Bor-9]”, for which the “binding of phage clone” value with Borrelia [1] is given as “best binders”.
Consider “MRGSHHHHHHGSNEKGETSEKTIVRANGTRLEYTDIKSDGIEGRVDGGGGSDDDDKMACTPSFSKICGGGS (disulfide 59-67 (inferred)) [Bor-11]”, for which, in series [3], the “binding … (cell-ELISA)” value is “bind endothelial cells”. Moreover, the “affinity to spirochetal form, cystic form and trypsin-shaved Borrelia (ELISA)” value with Borrelia [5] is listed as “showed affinity for all three forms”. For the same compound, the “growth inhibition of cystic form” value with cystic form of Borrelia (0.41 µM, 16 h exposure, t-test p < 0.05) is “inhibiting growth significantly”. Moreover, the “recovery of cystic Borrelia and transformation into the spirochetal form” value with cystic form of Borrelia was “significantly reduced”. Also, the “effect on cell metabolic activity (XTT)” value in the series on HEK293T cells is recorded as “no adverse effects”. In [4], the “inhibition of the spiral form of Borrelia” value was “more than 50%” and the “viability of Borrelia (spirochetal form)” value is less than 50%.

(Values after article PMC11842550 (Scientific Reports, 2025).)
